CAL PDZ FP-1 = blocks peptide binding to human CAL PDZ domain | purified CAL PDZ, TMR-peptide fluorescence polarization, 1 h | inhibition, % at 20 µM | actives 0.02% (n = 330,000) | AID 504414;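 active = highest replicate inhibition of at least 40%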;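 also: plate controls were DMSO neutral control wells for no effect and unlabeled competitor peptide control wells for full effect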
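Test system: tagged CAL PDZ domain / Buffer or medium: sodium phosphate/NaCl buffer pH 7.4 with TCEP, IgG, Thesit / Reagent: TMR-labelled reporter peptide T*-PRC34 bound in PDZ groove / Compound dosing: single point, 20 µM / Schedule: 1 h incubation at room temperature before polarization reading / Technique: fluorescence polarization (mP) / Benchmarks: unlabelled peptide, DMSO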
ARNT TACC3 PPI = disrupts binding between human ARNT and TACC3; inhibition, % at 9.99 µM; Q9Y6A5; AlphaScreen His-ARNT PAS-B/GST-TACC3 binding, luminescence; TACC3 fragment carries E629A point mutation; actives 0.66% (n = 390,000); AID 623870;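 active = mean inhibition of replicates at least 50% and at least half of replicates each reaching 50%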;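 also: 0% = complete ARNT plus TACC3 wells and 100% = ARNT alone without TACC3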
CAL PDZ FP-2 = blocks peptide binding to the human CAL PDZ domain. purified CAL PDZ, TMR-peptide fluorescence polarization, 1 h. inhibition, % at 24.9 µM. actives 0.92% (n = 300,000). AID 602252;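 active = mean inhibition of at least 30% with at least half of replicates also reaching 30%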;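 also: 0% = DMSO neutral control and 100% = excess unlabeled competitor peptide PRC23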
The depositor's hits bear a star; x = not tested or not shown. Compounds with a hit are over-represented: about 1.2% of the library has one in this group of screens.

SMILES	CAL PDZ FP-1	ARNT TACC3 PPI	CAL PDZ FP-2
O=C(CC1CC1)Nc1ccc2c(c1)[C@H]1C[C@@H](CC(=O)NC3CCCC3)O[C@H](CO)[C@H]1O2	x	-5	x
C[C@@H]1CN([C@@H](C)CO)C(=O)c2cc(NC(=O)CCC(F)(F)F)ccc2O[C@H]1CN(C)C(=O)Nc1ccc(F)cc1	x	-5	x
COc1cccc(NC(=O)CSc2nc3ccsc3c(=O)n2-c2ccc(C(=O)O)cc2)c1	-1	0	44*
COc1ccc(NC(=O)N(C)C[C@@H]2Oc3ccc(NS(=O)(=O)c4cn(C)cn4)cc3C(=O)N([C@@H](C)CO)C[C@H]2C)cc1	x	1	x
O=C(NNC1CC(=O)N(c2ccccc2)C1=O)c1ccco1 (stereo not drawn)	-1	2	-1
S=c1[nH]nc(-c2ccccc2)n1/N=C/c1cccc(Cl)c1	-1	14	-5
O=C(C[C@@H]1CC[C@H]2[C@@H](COC[C@@H](O)CN2Cc2cccc(Cl)c2)O1)N1CCCCC1	x	-4	x
Cc1ccc(C(=O)N/C(=C/c2ccccc2F)C(=O)NCCCn2ccnc2)cc1	-1	12	-5
COc1cccc(CNC(=O)C(C)n2ccc3cc(S(=O)(=O)N4CCCCCC4)ccc32)c1 (stereo not drawn)	-1	19	-7
Cc1ccc(S(=O)(=O)N(C)C[C@@H]2Oc3ccc(NS(=O)(=O)c4ccc(F)cc4)cc3C(=O)N([C@H](C)CO)C[C@@H]2C)cc1	x	5	x
Cc1nnc(NC(=O)CSc2nnc(CNC(=O)c3ccccc3)o2)s1	-1	14	-3
CN(CCCNC(=O)c1ccc(/C=N/O)nc1)CCCN(C)Cc1ccccc1	-2	x	-3
O=C(N/N=C(\c1ccccc1)c1cccnc1)c1cccc(F)c1	-4	57*	-2
CN1C(=O)c2cc(NC(=O)c3cccs3)ccc2OC[C@@H]2O[C@@H](CC(=O)NCCN3CCCCC3)CC[C@@H]21	x	-9	x
O=C(NCc1ccccn1)c1ccc(-c2ccccc2)cc1	-1	17	-2
COc1ccccc1Nc1nc(-c2c(C)nc3ncccn23)cs1	3	45*	1
Cc1ccccc1C(=O)N/N=C/c1ccccn1	-2	12	-2
CC(=O)Nc1ccccc1NC(=O)C/C(C)=N/NC(=O)c1ccccn1	-2	x	-2
Cc1ccc(C)c(-c2cc(C(=O)Nc3cccnc3)c3ccccc3n2)c1	-3	12	-4
C[C@H](CO)N1C[C@H](C)[C@H](CN(C)C(=O)c2cccc(F)c2)Oc2ncc(-c3ccncc3)cc2C1=O	x	2	x
Cc1nnc(NC(=O)c2ccc(F)c(S(=O)(=O)N3CCOCC3)c2)s1	0	-14	-3
COc1ccc(/C=C2/SC(=S)N(CCCC(=O)Nc3ccc(O)cc3)C2=O)cc1	0	2	46*
CCCC(O)C#Cc1cnc2c(c1)C(=O)N([C@H](C)CO)C[C@H](C)[C@H](CN(C)C(=O)Nc1c(C)noc1C)O2 (stereo partly drawn)	x	0	x
COc1ccc(-c2csc3nc[nH]c(=O)c23)cc1OC	x	10	-7
O=c1[nH]c2ccccc2c(O)c1SCCO	-3	x	0
SMILES	CAL PDZ FP-1	ARNT TACC3 PPI	CAL PDZ FP-2
CCOC(=O)CSc1nnc(-c2ccoc2C)n1-c1ccc(C)cc1	1	5	45*
CCC(=O)Nc1ccc2c(c1)OC[C@H](C)N(C(=O)COC)C[C@H](C)[C@H](OC)CN(C)C2=O	x	1	x
Cc1cc(/C=N/NC(=O)c2ccccn2)c(C)n1-c1cccc([N+](=O)[O-])c1	0	68*	0
C[C@H](NC(=O)C[C@@H]1C=C[C@@H](NC(=O)C2CCOCC2)[C@H](CO)O1)c1ccccc1	x	-5	x
O=C(c1ccccc1)C(CCc1ccccn1)CCc1ccccn1	24	1	47*
C[C@H](CO)N1C[C@H](C)[C@H](CN(C)S(=O)(=O)c2cn(C)cn2)Oc2ccc(NC(=O)NC3CCCCC3)cc2C1=O	x	-7	x
CC1(C)CCC(=NNC(N)=S)CC1	0	21*	-2
C/C(=N\NC(=O)c1ccc(F)cc1)c1ccccn1	-2	x	0
O=C(NN=C1C2CC3CC(C2)CC1C3)c1ccncc1	-1	4	1
C=CCNC(=O)c1c(O)c2cccc3c2n(c1=O)CCC3	-1	-5	33*
Cc1cccc(C(=O)OCC(=O)NC(C)CCc2ccccc2)c1 (stereo not drawn)	0	-5	2
C[C@H]1CCCCO[C@H](CN(C)Cc2ccc(C(F)(F)F)cc2)[C@@H](C)CN([C@@H](C)CO)C(=O)c2cc(NS(=O)(=O)c3cccs3)ccc2O1	x	-2	x
O=c1cnnc(N/N=C/c2ccc3c(c2)OCO3)[nH]1	0	15	-5
Cc1ccc(NC(=O)CCn2c(=O)oc3ccccc32)c(C)c1	-1	4	48*
c1cnc2c(SCc3ccc(-c4nnco4)cc3)cccc2c1	-1	59*	x
Cc1cc(Cl)ccc1N(CC(=O)NCCSCc1ccco1)S(C)(=O)=O	2	-1	99*
c1ccc(Nc2nc(-c3ccncc3)cs2)cc1	1	-2	-4
COc1cccc(NC(=O)CN(C)C(=O)Cc2n[nH]c(=O)c3ccccc23)c1	0	8	x
CC1=NNC(=O)C1CC(=O)N/N=C/c1sccc1C (stereo not drawn)	-2	2	x
Cc1c(C(=O)N2CCCCC2)c(S(=O)(=O)NCc2ccc(Cl)cc2)c(C)n1C	0	0	77*
COc1cccc(S(=O)(=O)N2CC[C@@H]3[C@@H](CO)Nc4ccc(Br)cc4[C@@H]32)c1	x	-8	x
COCCNC(=O)c1cc2cc(Br)cc(OC)c2oc1=O	-2	0	-1
Cc1cccc(NC(=O)c2ccc([N+](=O)[O-])s2)c1C	-2	1	47*
Cc1ccc(S(=O)(=O)N[C@@H]2CC[C@H](CCn3cc(C(C)C)nn3)O[C@H]2CO)cc1	x	-4	x
Cc1noc(C)c1S(=O)(=O)Nc1cccc2c1O[C@@H](CN(C)C(=O)NC(C)C)[C@@H](C)CN([C@@H](C)CO)C2=O	x	0	x
SMILES	CAL PDZ FP-1	ARNT TACC3 PPI	CAL PDZ FP-2
N=c1n(CC(=O)c2ccc(Br)s2)c2ccccc2n1Cc1ccccc1	-2	8	38*
CCCN(C)C[C@H]1OCCCC[C@H](C)Oc2ccc(NC(=O)CCC(F)(F)F)cc2C(=O)N([C@H](C)CO)C[C@@H]1C	x	-9	x
CN1C(=O)c2cc(NS(=O)(=O)c3ccccc3Cl)ccc2OC[C@H]2O[C@@H](CC(=O)O)CC[C@H]21	x	0	x
Cc1ccc(-c2cc(C(=O)N3CCOCC3)no2)cc1	-3	1	-1
CCc1ccc(CN(C)C(=O)C2CCC(=O)N(CCc3ccc(OC)cc3)C2)nc1 (stereo not drawn)	-2	6	-1
Cc1nc2ncccn2c1-c1csc(Nc2ccccc2)n1	-2	58*	0
CC(C)[C@H](NC(=O)c1ccc(Br)cc1)C(=O)NC1CCCCC1	0	-4	86*
O=Nc1c(O)[nH]c2ccc(Cl)c(Cl)c12	-2	59*	-4
O=C(C[C@H]1CC[C@H]2NC[C@H](O)COC[C@@H]2O1)NCCc1ccccc1	x	6	x
CCCNC(=O)Nc1ccc2c(c1)C(=O)N(C)C[C@@H](OC)[C@@H](C)CN(CCC)[C@@H](C)CO2	x	-1	x
